Common to all, as to assay type: functional, cell-based
One test deals with A549. The experiment in a line: Cytotoxicity against human A549 cells by SRB assay. On the technique in general: In SRB staining, fixed cells bind dye roughly in proportion to their protein.
In the next test the test system is SK-OV-3. Briefly: Cytotoxicity against human SKOV3 cells by SRB assay. The method, boiled down: (§1)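 Standard sulforhodamine B assay on a panel of human tumour lines: A549 lung carcinoma, SK-OV-3 ovarian adenocarcinoma (from malignant ascites), SK-MEL-2 malignant melanoma (skin metastasis, thigh), XF-498 central nervous system tumour, and HCT 15 colon adenocarcinoma. Testing was done by an external pharmacology group.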

A further test deals with XF498. The experiment in a line: Cytotoxicity against human XF498 cells by SRB assay. Put shortly:
as §1

The test system of another test is SK-MEL-2. Briefly: Cytotoxicity against human SK-MEL-2 cells by SRB assay. The method, boiled down:
as §1

For a further test, the system named is HCT-15. The experiment in a line: Cytotoxicity against human HCT15 cells by SRB assay. The method, boiled down: as §1

Converted amounts (≈) assume the structure as drawn.

As usually defined, the IC50 is the point on the concentration scale where inhibition reaches its midpoint. As to `C[C@H]1CC[C@@]2(OC1)O[C@H]1C[C@H]3[C@@H]4CC[C@@H]5C[C@@H](O[C@@H]6O[C@H](CO)[C@@H](O)[C@H](O)[C@H]6O[C@@H]6O[C@@H](CO)[C@H](O)[C@H](O)[C@H]6O)CC[C@]5(C)[C@H]4CC[C@]3(C)[C@@]1(O)[C@@H]2C` (relative stereo) [ASPAOLIGONIN A], the IC50 with A549 was 2.25 µg/mL (≈ 2.97 µM); with SK-OV-3, 2.66 µg/mL (≈ 3.51 µM); with XF498 it was 2.84 µg/mL (≈ 3.75 µM); in the test with SK-MEL-2 it was 2.53 µg/mL (≈ 3.34 µM); with HCT-15, 2.59 µg/mL (≈ 3.42 µM).

For `C[C@H]1CC[C@@]2(OC1)O[C@H]1C[C@H]3[C@@H]4CC[C@@H]5C[C@@H](O[C@@H]6O[C@H](CO)[C@@H](O[C@@H]7O[C@@H](C)[C@H](O)[C@@H](O)[C@H]7O)[C@H](O)[C@H]6O[C@@H]6OC[C@@H](O)[C@H](O)[C@H]6O)CC[C@]5(C)[C@H]4CC[C@]3(C)[C@@]1(O)[C@@H]2C` (relative stereo) [ASPAOLIGONIN B], the IC50 in the test with A549 worked out at 2.55 µg/mL (≈ 2.92 µM); in the test with SK-OV-3 it was 2.73 µg/mL (≈ 3.13 µM); in the test on XF498 it was 2.51 µg/mL (≈ 2.88 µM); with SK-MEL-2 it was 2.59 µg/mL (≈ 2.97 µM); in the test on HCT-15 it was 2.57 µg/mL (≈ 2.94 µM).

As for `C[C@H]1CC[C@@]2(OC1)O[C@H]1C[C@H]3[C@@H]4CC[C@@H]5C[C@@H](O[C@@H]6O[C@H](CO)[C@@H](O)[C@H](O)[C@H]6O[C@@H]6O[C@@H](CO)[C@H](O)[C@H](O)[C@H]6O)CC[C@]5(C)[C@H]4CC[C@]3(C)[C@H]1[C@@H]2C` (relative stereo) [ASPARANIN A], the IC50 was 2.05 µg/mL (≈ 2.77 µM) with A549; 2.43 µg/mL (≈ 3.28 µM) in the test on SK-OV-3; 2.56 µg/mL (≈ 3.46 µM) in the test on XF498; 2.41 µg/mL (≈ 3.25 µM) in the test with SK-MEL-2; 2.47 µg/mL (≈ 3.33 µM) with HCT-15.

`COc1cccc2c1C(=O)c1c(O)c3c(c(O)c1C2=O)C[C@@](O)(C(=O)CO)C[C@@H]3O[C@H]1C[C@H](N)[C@H](O)[C@H](C)O1` [DOXORUBICIN]: the IC50 with SK-OV-3 is 0.18 µg/mL (≈ 0.331 µM); in the test on XF498, 0.12 µg/mL (≈ 0.221 µM); with SK-MEL-2 it was 0.03 µg/mL (≈ 0.0552 µM); in the test on HCT-15, 0.08 µg/mL (≈ 0.147 µM).
